Laboratory results reported in ChEMBL document CHEMBL5038571, “Design and Synthesis of EZH2-Based PROTACs to Degrade the PRC2 Complex for Targeting the Noncatalytic Activity of EZH2” (J Med Chem, 2021).
Activity calls are given as the source filed them. The calls are words filed in the database; no cut-off is given here.

Legend:
[1] = target: T1, Protein cereblon/Histone-lysine N-methyltransferase EZH2 (Homo sapiens) (UniProt Q15910+Q96SW2); assay: PROTAC activity at CRBN E3 ligase/EZH2 in PRC2 complex in human WSUDLCL2 cells assessed as induction of EED degradation at 1 uM incubated for 48 hrs by Western blot analysis relative to control; assay type: cell-based
T1 sequence (Q15910 whole entry, looked up): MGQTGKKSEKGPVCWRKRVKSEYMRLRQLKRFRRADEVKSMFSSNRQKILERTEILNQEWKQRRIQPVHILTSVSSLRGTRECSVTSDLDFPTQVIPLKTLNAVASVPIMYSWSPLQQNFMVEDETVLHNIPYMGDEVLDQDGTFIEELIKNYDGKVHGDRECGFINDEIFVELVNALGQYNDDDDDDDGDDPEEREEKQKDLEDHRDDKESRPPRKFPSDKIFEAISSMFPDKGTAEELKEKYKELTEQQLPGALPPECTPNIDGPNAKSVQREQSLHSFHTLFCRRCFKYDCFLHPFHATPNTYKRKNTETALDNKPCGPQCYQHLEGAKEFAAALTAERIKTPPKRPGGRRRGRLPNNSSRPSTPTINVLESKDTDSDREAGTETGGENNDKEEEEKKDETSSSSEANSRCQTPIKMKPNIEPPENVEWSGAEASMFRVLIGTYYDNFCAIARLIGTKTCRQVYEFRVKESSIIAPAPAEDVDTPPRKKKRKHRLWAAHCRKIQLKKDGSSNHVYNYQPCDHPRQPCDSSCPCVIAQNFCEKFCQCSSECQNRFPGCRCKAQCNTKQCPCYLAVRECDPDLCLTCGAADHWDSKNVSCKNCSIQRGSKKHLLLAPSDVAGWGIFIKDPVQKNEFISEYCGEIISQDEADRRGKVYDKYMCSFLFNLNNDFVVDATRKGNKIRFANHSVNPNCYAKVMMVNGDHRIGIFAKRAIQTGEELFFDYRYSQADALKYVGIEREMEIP
T1 sequence (Q96SW2 whole entry, looked up): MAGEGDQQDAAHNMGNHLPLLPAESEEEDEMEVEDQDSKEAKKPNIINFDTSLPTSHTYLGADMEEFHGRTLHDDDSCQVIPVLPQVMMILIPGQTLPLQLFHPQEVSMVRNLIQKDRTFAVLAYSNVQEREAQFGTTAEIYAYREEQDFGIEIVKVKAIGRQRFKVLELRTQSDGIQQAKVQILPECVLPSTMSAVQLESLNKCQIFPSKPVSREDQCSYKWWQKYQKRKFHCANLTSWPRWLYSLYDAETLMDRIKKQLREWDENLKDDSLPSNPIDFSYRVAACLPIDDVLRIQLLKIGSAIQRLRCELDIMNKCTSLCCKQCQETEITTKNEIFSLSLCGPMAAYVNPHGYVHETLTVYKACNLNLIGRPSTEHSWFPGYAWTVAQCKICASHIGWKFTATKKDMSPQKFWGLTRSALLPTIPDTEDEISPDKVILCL
Method in brief: (§1)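 WSU-DLCL-2 cells exposed to 1 μM compound for 48 h, with DMSO-treated cells as control. Bands quantified by densitometry and normalized to GAPDH. Mean SD from three independent experiments, t-test versus DMSO.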

[2] = target: T1, Protein cereblon/Histone-lysine N-methyltransferase EZH2 (Homo sapiens); assay: PROTAC activity at CRBN E3 ligase/EZH2 in PRC2 complex in human WSUDLCL2 cells assessed as induction of SUZ12 degradation at 1 uM incubated for 48 hrs by Western blot analysis relative to control; assay type: cell-based
Method in brief: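 WSU-DLCL-2 cells treated 48 h (1 μM for the single-concentration screen), lysed; SDS-PAGE, nitrocellulose transfer, 5% milk block, primary antibody 4 °C overnight, chemiluminescence. Bands quantified by densitometry, normalized to GAPDH, expressed relative to DMSO-treated cells; mean ± SD of three independent experiments, t-test.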

[3] = target: T1, Protein cereblon/Histone-lysine N-methyltransferase EZH2 (Homo sapiens); assay: PROTAC activity at CRBN E3 ligase/EZH2 in PRC2 complex in human WSUDLCL2 cells assessed as induction of EZH2 degradation at 1 uM incubated for 48 hrs by Western blot analysis relative to control; assay type: cell-based; method in brief: as §1
[4] = target: Histone-binding protein RBBP4 (Homo sapiens) (UniProt Q09028); assay: Binding affinity to RbAp48 in human WSUDLCL2 cells assessed as thermal stability by measuring shift in temperature at 60 uM pretreated with proteasome inhibitor MG132 for 1 hr followed by compound addition incubated for 2 hrs by cellular thermal shift based Western blot analysis; assay type: cell-based
Chain of Histone-binding protein RBBP4 (Homo sapiens) (Q09028 whole entry): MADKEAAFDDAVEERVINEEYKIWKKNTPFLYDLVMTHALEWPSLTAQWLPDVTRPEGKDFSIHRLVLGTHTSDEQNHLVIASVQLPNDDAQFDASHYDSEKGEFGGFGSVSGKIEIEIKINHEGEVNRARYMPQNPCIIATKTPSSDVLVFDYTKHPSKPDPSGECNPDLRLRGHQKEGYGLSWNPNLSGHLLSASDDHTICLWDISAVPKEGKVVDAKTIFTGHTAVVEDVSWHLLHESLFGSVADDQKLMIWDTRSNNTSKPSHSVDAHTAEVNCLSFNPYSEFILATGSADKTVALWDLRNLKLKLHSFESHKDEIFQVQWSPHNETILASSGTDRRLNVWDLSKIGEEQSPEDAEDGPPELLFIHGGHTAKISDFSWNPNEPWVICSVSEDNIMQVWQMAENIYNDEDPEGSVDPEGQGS
Method in brief: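 Cellular thermal shift: cells suspended at 1.5 × 10⁶/mL and pretreated with MG-132 (5 μM, 1 h), then given 60 μM compound for 2 h with a DMSO control. Cells were lysed in RIPA with cocktail for 1 h. Supernatant aliquots were heated 6 min at 45, 48, 51, 54, 57 and 60 °C and centrifuged 15 min. Soluble protein was immunoblotted; bands quantified by densitometry; three independent experiments.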

[5] = target: T1, Protein cereblon/Histone-lysine N-methyltransferase EZH2 (Homo sapiens); assay: PROTAC activity at CRBN E3 ligase/EZH2 in PRC2 complex in human WSUDLCL2 cells assessed as reduction in H3K27me3 level at 10 uM incubated for 48 hrs by Western blot analysis; assay type: cell-based
[6] = target: T1, Protein cereblon/Histone-lysine N-methyltransferase EZH2 (Homo sapiens); assay: PROTAC activity at CRBN E3 ligase/EZH2 in PRC2 complex in human A2780 cells assessed as induction of EED degradation by measuring reduction in EED protein level at 1 uM incubated for 48 hrs by Western blot analysis; assay type: cell-based
Method in brief: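 Cancer cell lines exposed to 1 μM compound for 48 h. Lysates immunoblotted (SDS-PAGE, nitrocellulose, 5% milk block, primary antibody overnight at 4 °C) for EZH2, SUZ12, EED, RbAp48 and H3K27me3. Bands quantified by densitometry and normalized to GAPDH.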

[7] = target: T1, Protein cereblon/Histone-lysine N-methyltransferase EZH2 (Homo sapiens); assay: PROTAC activity at CRBN E3 ligase/EZH2 in PRC2 complex in human SK-OV-3 cells assessed as induction of EED degradation by measuring reduction in EED protein level at 1 uM incubated for 48 hrs by Western blot analysis; assay type: cell-based
Method in brief: (§2)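 Cells cultured in DMEM or RPMI 1640 with 10% FBS and 1% penicillin-streptomycin, 37 °C, 5% CO2; exposed to 1 μM compound for 48 h. Lysates run on SDS-PAGE and transferred to nitrocellulose. Blocked 2 h in 5% skim milk, primary antibody overnight at 4 °C, then secondary antibody. Chemiluminescent detection of PRC2 subunits and H3K27me3.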

[8] = target: T1, Protein cereblon/Histone-lysine N-methyltransferase EZH2 (Homo sapiens); assay: PROTAC activity at CRBN E3 ligase/EZH2 in PRC2 complex in human SK-OV-3 cells assessed as induction of RpAb48 degradation by measuring reduction in RpAb48 protein level at 1 uM incubated for 48 hrs by Western blot analysis; assay type: cell-based; method in brief: as §2
[9] = target: T1, Protein cereblon/Histone-lysine N-methyltransferase EZH2 (Homo sapiens); assay: PROTAC activity at CRBN E3 ligase/EZH2 in PRC2 complex in human WSUDLCL2 cells assessed as effect on RbAp48 mRNA expression at 1 uM incubated for 48 hrs by RT-qPCR analysis; assay type: cell-based
Method in brief: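 WSU-DLCL-2 cells treated 48 h with 1 μM compound. Total RNA extracted with Trizol and reverse-transcribed. SYBR qPCR run as 95 °C 30 s, then 40 cycles of 95 °C 6 s and 60 °C 20 s. PRC2 subunit mRNA normalized to the DMSO-treated group; mean SD, t-test.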

[10] = target: T1, Protein cereblon/Histone-lysine N-methyltransferase EZH2 (Homo sapiens); assay: PROTAC activity at CRBN E3 ligase/EZH2 in PRC2 complex in human WSUDLCL2 cells assessed as downregulation of EZH2 expression at 1 uM pretreated with MG-132 for 4 hrs followed by compound addition and measured after 48 hrs by Western blot analysis; assay type: cell-based
Method in brief: (§3)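 WSU-DLCL-2 cells pretreated 4 h with the named inhibitor, then compound added and incubated a further 48 h. EZH2, SUZ12, EED and RbAp48 measured by western blot (nitrocellulose transfer, skim-milk block, primary antibody overnight at 4 °C, chemiluminescent detection).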

[11] = target: T1, Protein cereblon/Histone-lysine N-methyltransferase EZH2 (Homo sapiens); assay: PROTAC activity at CRBN E3 ligase/EZH2 in PRC2 complex in human WSUDLCL2 cells assessed as increase in EZH2 ubiquitination at 1 uM measured after 48 hrs by co-immunoprecipitation assay; assay type: cell-based
Method in brief: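 WSU-DLCL-2 cells treated with 1 μM compound for 48 h and lysed in RIPA buffer. Lysates incubated with antibodies overnight at 4 °C, then 3 h with Protein G agarose beads at 4 °C. Proteins eluted in IP buffer and ubiquitination of the target probed by immunoblot.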

NCI-H1299 = assay: Downregulation of TACC3 mRNA expression in human NCI-H1299 cells at 10 uM incubated for 48 hrs by qRT-PCR analysis; assay type: functional, cell-based
Method in brief: (§4)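 Cells treated 48 h. Total RNA extracted with Trizol, reverse-transcribed, and SYBR RT-qPCR run: 95 °C 30 s, then 40 cycles of 95 °C 6 s and 60 °C 20 s. mRNA normalized to the DMSO-treated group. Mean SD of three independent experiments, t-test versus DMSO.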

MDA-MB-468 = assay: Downregulation of CEP76 mRNA expression in human MDA-MB-468 cells at 10 uM incubated for 48 hrs by qRT-PCR analysis; assay type: functional, cell-based; method in brief: as §4
Pfeiffer = assay: Antiproliferative activity against human Pfeiffer cells harboring EZH2-A677G mutant assessed as inhibition of cell growth incubated for 3 to 7 days by optical microscopic analysis (Rvb= 0.49 uM); assay type: functional, cell-based
[12] = target: T1, Protein cereblon/Histone-lysine N-methyltransferase EZH2 (Homo sapiens); assay: PROTAC activity at CRBN E3 ligase/EZH2 in PRC2 complex in human WSUDLCL2 cells assessed as downregulation of RbAp48 expression at 1 uM pretreated with lenalidomide for 4 hrs followed by compound addition and measured after 48 hrs by Western blot analysis; assay type: cell-based; method in brief: as §3
[13] = target: T1, Protein cereblon/Histone-lysine N-methyltransferase EZH2 (Homo sapiens); assay: PROTAC activity at CRBN E3 ligase/EZH2 in PRC2 complex in human WSUDLCL2 cells assessed as downregulation of RbAp48 expression at 1 uM pretreated with MLN4924 for 4 hrs followed by compound addition and measured after 48 hrs by Western blot analysis; assay type: cell-based; method in brief: as §3

## CCN(c1cc(-c2ccc(CN3CCN(CCCCCCCOc4cccc5c4C(=O)N(C4CCC(=O)NC4=O)C5=O)CC3)cc2)cc(C(=O)NCc2c(C)cc(C)[nH]c2=O)c1C)C1CCOCC1 (stereo unspecified)
[1]
  Activity: 75%
[2]
  Activity: 81%
[3]
  Activity: 72%
[4]
  Activity: inactive
[5]
  Activity: inactive
[6]
  Activity: Active
[7]
  Activity: Active
[8]
  Activity: Active
[9]
  Activity: inactive
[10]
  Activity: inactive
[11]
  Activity: Active
NCI-H1299
  Activity: Active
MDA-MB-468
  Activity: Active
Pfeiffer
  IC50: 210 nM
[12]
  Activity: inactive
[13]
  Activity: inactive
